Data as given in publication PMC8054679 (Analytical biochemistry, 2020).
“Also recorded” adds a separate entry of the source.

Tests used:
[1] = system: Hsp70-CHIP interaction (myc-LgBiT-IEEVD / SmBiT-CHIP-FLAG); type: cell-based; settings: for effect on NanoBiT luminescence, single dose: 5 μM, 6 hours, mean ± SD (n=3)
Outline: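 Stable reporter cells induced overnight with dox 100 μg/mL in 96-well plates. Peptides (DMSO-dissolved) given at 10 µM for 1 h; small-molecule inhibitors given at 5 µM for 6 h. Live-cell substrate added in Opti-Mem, 5 min dark at room temperature, then read at 500 ms integration. Uninduced background subtracted; normalized to DMSO control as percent; mean ± SD, n=3.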

Hsp70 = test: Western blot of lysate protein levels: Hsp70; type: cell-based; settings: compared to vehicle; western blot of treated NanoBiT cells
Outline: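 Reporter cells dox-induced overnight, then given test compound for 6 h. Inputs denatured 5 min at 95 °C. Blots blocked 1 h, primary antibody 1:1000 overnight at 4 °C, secondary 1:10000 for 1 h.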

[2] = system: NanoBiT reporter components (myc-LgBiT-IEEVD, SmBiT-CHIP-FLAG); test: Western blot of lysate protein levels: NanoBiT reporter components; type: cell-based; settings: anti-myc or anti-FLAG
[3] = system: dox-inducible NanoBiT reporter in NanoBiT cells; test: NanoBiT luminescence assay of dox-dependence and signal stability; type: cell-based; settings: dox 100 μg/mL, 24 hours
Outline: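 HEK293 Flp-In T-REx cells electroporated with a bicistronic myc-LgBiT-IEEVD/SmBiT-CHIP-FLAG vector plus pOG44, selected with 100 µg/mL hygromycin, and cloned. Cells cultured in 96-well plates ±dox 100 μg/mL for 24 h. Live-cell furimazine substrate added in Opti-Mem, 5 min dark at room temperature, then read at 500 ms integration. Uninduced-cell background subtracted; mean ± SD, n=3.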

CHIP TPR domain = settings: cited from earlier work

With `CO[C@H]1/C=C\C=C(/C)C(=O)NC2=CC(=O)C(NCCN(C)C)=C(C[C@@H](C)C[C@H](OC)[C@H](O)[C@@H](C)/C=C(\C)[C@@H]1OC(N)=O)C2=O` [17-DMAG, 17-dimethylaminoethylamino-17-demethoxygeldanamycin] the “effect on NanoBiT luminescence, single dose” value ([1]; percent of DMSO control) was “reduced the luminescence” and the “total abundance of Hsp70 in the lysate” value (Hsp70) was “increased the total abundance of Hsp70 in the lysate; also recorded: induces Hsp70 levels”.
With `CCn1c(=O)/c(=C2\Sc3cc(Cl)ccc3N2C)s/c1=C\c1scc[n+]1Cc1ccccc1.[Cl-]` [JG-98] the “effect on NanoBiT luminescence, single dose” value ([1]; percent of DMSO control) was “reduced luminescence” and the “stability/expression of NanoBiT reporter components” value [2] was “partially destabilized both components of the NanoBiT reporter”.
For `CCn1c(=O)/c(=C2\SCCN2C)s/c1=C\c1scc[n+]1Cc1ccccc1.[Cl-]` [JG-258], the “effect on NanoBiT luminescence, single dose” value ([1]; percent of DMSO control) was “but not an inactive control, JG-258, reduced luminescence”.
With `C[C@H]1c2cccc(O)c2C(=O)C2=C(O)[C@]3(O)C(=O)C(C(N)=O)=C(O)[C@@H](N(C)C)[C@@H]3[C@@H](O)[C@@H]21` [dox, doxycycline] the “stability/expression of NanoBiT reporter components” value [2] was “both reporter components were expressed in response to dox, with little background”, the luminescence with dox ([3]; mean ± SD (n=3)) was 47300 ± 1270 RLU and the “fold increase of luminescence compared to control without dox” value ([3]; n=3) was 31 fold.
In the case of Ac-LWWPD, the “efficacy in the NanoBiT assay” value ([1]; discussion statement, peptide without CPP) is listed as “no efficacy” and the “affinity for CHIP in vitro” value (CHIP TPR domain; in vitro, see Figure 1 (FP, adapted from ref 21)) is listed as “sub-micromolar affinity”.
In the case of LWWPD, the “binding to CHIP's purified TPR domain relative to IEEVD” value (CHIP TPR domain; FP, peptide in vitro, fold better than IEEVD) is listed as “at least 10 fold”.
In the case of R9-LWWPD, the “reduction of NanoBiT luminescence” value ([1]; 10 μM peptide, 1 hour, normalized to DMSO control, n=3) is reported as “approximately 40%” and the “effect on NanoBiT luminescence, peptides, single dose” value ([1]; 10 μM, 1 hour, percent of DMSO control, n=3) is reported as “cell active inhibitor”.
